Article PMC4550695 (mBio, 2015)

Columns and labels:
P. aeruginosa AmiC [1] = target: T1, P. aeruginosa AmiC (Pseudomonas aeruginosa, UniProt P27017); details: ref [36]; cited from earlier work
P. aeruginosa MPAO1 = test: Biofilm formation under static conditions, P. aeruginosa MPAO1; assay type: cell-based, Pseudomonas aeruginosa; details: isatin 10^−5 M alone, 24 h
Outline: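 Uses a GFP-plasmid (pSMC2.1) strain; overnight preculture at 37°C diluted into LB with 400 µg/ml kanamycin. Test compound added at 2 h of subculture from DMSO/water (5/95) stock, final DMSO under 0.2%, DMSO-matched controls. After 3 h more, cells pelleted, resuspended in 0.9% NaCl at OD600 0.1, 2 h static attachment on glass slides, then LB 24 h static at 37°C. PBS-rinsed, heat fixed, CLSM/COMSTAT.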

P. aeruginosa AmiC [2] = target: T1, P. aeruginosa AmiC; test: Microscale thermophoresis binding to recombinant AmiC; details: for affinity for / interaction with AmiC, in words: MST, pH 7.5, 25°C
Outline: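 His-tagged codon-optimised AmiC expressed in E. coli Rosetta2(DE3), purified by IMAC and gel filtration, RED-NHS labelled or unlabelled depending on ligand. AmiC at 50 nM final, mixed with 1:1 serial ligand dilutions in 50 mM Tris-HCl pH 7.5, 150 mM NaCl, 10 mM MgCl2, 0.05% Tween 20. After 5 min incubation, read at 25°C (laser 5/30/5 s); three independent pipettings; KD fitted by mass-action equation.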

[3] = endogenous, usual order; ref [52]; cited from earlier work
P. aeruginosa PA14 = test: Biofilm formation under dynamic conditions, P. aeruginosa PA14 wild type; assay type: cell-based, Pseudomonas aeruginosa; details: 24 h
[4] = tested on: ami operon of P. aeruginosa; test: qRT-PCR of ami operon mRNA; assay type: cell-based, Pseudomonas aeruginosa; details: BNP 10^−6 M; data not shown
PA14 ΔamiC strain = test: Biofilm formation under dynamic conditions, PA14 ΔamiC strain; assay type: cell-based, Pseudomonas aeruginosa; details: BNP 10^−7 M, 24 h, P < 0.05, eight samples from three experiments
P. aeruginosa cAMP = details: ref [17]; cited from earlier work
Caenorhabditis elegans = details: ref [16]; cited from earlier work
NPR-C receptor = details: mammalian cells; ref [25]; cited from earlier work
NPR-A receptor = details: mammalian cells; ref [25]; cited from earlier work
[5] = tested on: membrane of P. aeruginosa; details: inducing increased virulence; ref [14]; cited from earlier work

T1 sequence (P27017 whole entry): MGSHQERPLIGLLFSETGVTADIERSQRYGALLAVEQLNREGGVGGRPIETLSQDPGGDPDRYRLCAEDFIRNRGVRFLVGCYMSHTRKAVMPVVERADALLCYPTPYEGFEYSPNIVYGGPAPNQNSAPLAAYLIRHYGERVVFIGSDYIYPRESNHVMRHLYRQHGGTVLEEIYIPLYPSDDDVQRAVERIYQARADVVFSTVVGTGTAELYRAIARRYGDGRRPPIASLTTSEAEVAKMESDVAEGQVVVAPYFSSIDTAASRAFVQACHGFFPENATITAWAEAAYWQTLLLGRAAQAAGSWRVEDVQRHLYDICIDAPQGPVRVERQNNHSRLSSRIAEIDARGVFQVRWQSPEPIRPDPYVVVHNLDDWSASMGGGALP

CC(N)=O [acetamide]
effect of acetamide on ami operon transcription via AmiC (P. aeruginosa AmiC [1]): triggering the transcription of the whole ami operon

O=C1Nc2ccccc2C1=O [isatin, indole-2,3-dione]
effect of isatin alone on organization of the biofilm (P. aeruginosa MPAO1): more irregular, with the presence of large water channels
effect of isatin alone on biomass and thickness of the biofilm (P. aeruginosa MPAO1; two independent experiments): limited and nonsignificant increase
Kd (P. aeruginosa AmiC [2]): 600 ± 200 µM
normal blood isatin concentration [3]: 0.3 to 1.3 µM

brain natriuretic peptide [BNP]
change of biofilm average thickness (P. aeruginosa PA14; 10^−6 M, PA14, dynamic (flow cell), LB, 37°C, vs control, P < 0.001): −76.0 ± 4.8%
change of biofilm volume (P. aeruginosa PA14; 10^−6 M, PA14, dynamic (flow cell), LB, 37°C, vs control, P < 0.001, CNP: ten samples from six experiments, BNP: six samples from two experiments): −80.3% ± 4.4%
number and mean size of mushroom-like structures in the biofilm (P. aeruginosa PA14; 10^−6 M, PA14, dynamic, confocal microscopy): reduction of the number and mean size of mushroom-like structures
change of biofilm formation (P. aeruginosa PA14; BNP 10^−7 M, PA14 wild type, dynamic, P < 0.001, nine samples from three experiments): −75.1% ± 9.9%
whole ami operon transcriptional activity [4]: no significant effect
affinity for / interaction with AmiC, in words (P. aeruginosa AmiC [2]): no affinity for AmiC
change of biofilm formation in ΔamiC mutant (PA14 ΔamiC strain): −70.8% ± 12.1%
intrabacterial cAMP (P. aeruginosa cAMP): did not modify intrabacterial cAMP levels
effect on P. aeruginosa virulence for Caenorhabditis elegans (Caenorhabditis elegans): without effect
affinity for NPR-C (NPR-C receptor): weak affinity
affinity for NPR-A (NPR-A receptor): strongly binds

dynorphin
crossing of the membrane of P. aeruginosa [5]: able to freely cross the membrane

B1: osteocrin: specific NPR-C agonist, synthesized by J. Leprince (peptide, UniProt P61366 28-133, looked up)
Osteocrin: VDVTTTEAFDSGVIDVQSTPTVREEKSATDLTAKLLLLDELVSLENDVIETKKKRSFSGFGSPLDRLSAGSVDHKGKQRKVVDHPKRRFGIPMDRIGRNRLSNSRG
modifications: Osteocrin
affinity for / interaction with AmiC, in words (P. aeruginosa AmiC [2]): very strong interaction
